Source: ChEMBL document CHEMBL3734686, “Synthesis, Photophysical Properties, and Biological Evaluation of trans-Bisthioglycosylated Tetrakis(fluorophenyl)chlorin for Photodynamic Therapy” (J Med Chem, 2015)

What was measured:
[1] = Induction of reactive oxygen generation assessed as quantum yield of singlet oxygen generation in O2 saturated D2O containing 0.1% DMSO by spectrometry; assay type: physicochemical
Outline: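 Photosensitizer in D2O with 0.1% DMSO, absorbance set to 0.4 at its excitation wavelength, oxygen-purged 1 min; singlet-oxygen luminescence recorded with NIR photomultiplier cooled to 193 K; TPPS as reference.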

[2] = Ratio of drug level in tumor to skin in iv dosed BDXI rat implanted with rat LSBD1 cells after 24 hrs; assay type: ADME, organism-based; conditions: in vivo
[3] = Induction of reactive oxygen generation assessed as quantum yield of hydrogen peroxide generation in O2 saturated PBS containing 1% DMSO under photoirradiation by spectrometry relative to control hematoporphyrin; assay type: physicochemical; conditions: buffer
Outline: (§1)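 Photosensitizer (1.00 µM) with HPF (2.00 µM) in PBS containing 1% DMSO, oxygenated 1 min, irradiated with 100-W halogen lamp through λ>500 nm cutoff filter at 37°C; hematoporphyrin as reference.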

[4] = Induction of reactive oxygen generation assessed as quantum yield of hydroxyl radical generation in O2 saturated PBS containing 1% DMSO under photoirradiation by spectrometry relative to control hematoporphyrin; assay type: physicochemical; conditions: buffer; outline: as §1
HeLa [5] = experiment: Dark cytotoxicity against human HeLa cells at 0.5 uM assessed as cell survival preincubated for 24 hrs measured by WST-8 assay in absence of photoirradiation; assay type: cell-based
Outline: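 HeLa cells were seeded at 5 × 10^3 per well in DMEM with 10% FCS and grown for 24 h at 37°C. They were then exposed for 24 h to 0.5 µM photosensitizer (1% DMSO final), washed, and not irradiated. Viability was read 24 h later by WST-8 absorbance at 450 nm and expressed as percent of untreated wells.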

HeLa [6] = experiment: Photocytotoxicity against human HeLa cells assessed as cell survival preincubated for 24 hrs followed by irradiation at 16 J/cm2 measured at 24 hrs by WST-8 assay; assay type: functional, cell-based; conditions: light or radiation study
Outline: (§2)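 Cells (5 × 10^3/well) in DMEM with 10% FCS, 24 h at 37°C, 5% CO2; photosensitizer 1–50000 nM (1% DMSO final) for 24 h, washed, fresh medium. Irradiated with 100-W halogen lamp through λ>500 nm or λ>600 nm cutoff filter to 16 J·cm−2; WST-8 absorbance at 450 nm 24 h later, survival normalized to no-drug wells.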

HeLa [7] = experiment: Drug uptake in human HeLa cells at 0.1 uM after 24 hrs by spectrophotometrical analysis; assay type: ADME, cell-based
Outline: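 HeLa cells (2.5 × 10^6/well) in DMEM with 10% FCS, preincubated 24 h at 37°C; photosensitizer added to 0.1 µM final (1% DMSO) for 24 h, two wells each. Cells washed twice with PBS, lysed in DMSO, Soret-band absorbance read against DMSO calibration; mean of three replicate experiments.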

[8] = Photocytotoxicity against mouse B16-F1 cells assessed as cell survival preincubated for 24 hrs followed by irradiation at 16 J/cm2 measured at 24 hrs by WST-8 assay; assay type: functional, cell-based; conditions: B16-F1, light or radiation study; outline: as §2
4T1 = experiment: Photocytotoxicity against mouse 4T1 cells assessed as cell survival preincubated for 24 hrs followed by irradiation at 16 J/cm2 measured at 24 hrs by WST-8 assay; assay type: functional, cell-based; conditions: 4T1, light or radiation study; outline: as §2
[9] = Photocytotoxicity against rat RGK1 cells assessed as cell survival preincubated for 24 hrs followed by irradiation at 16 J/cm2 measured at 24 hrs by WST-8 assay; assay type: functional, cell-based; conditions: RGK1, light or radiation study; outline: as §2
[10] = Photocytotoxicity against human U87 cells assessed as cell survival preincubated for 24 hrs followed by irradiation at 16 J/cm2 measured at 24 hrs by WST-8 assay; assay type: functional, cell-based, U-87MG ATCC; conditions: U-87 MG, light or radiation study; outline: as §2
U-251 = experiment: Photocytotoxicity against human U251 cells assessed as cell survival preincubated for 24 hrs followed by irradiation at 16 J/cm2 measured at 24 hrs by WST-8 assay; assay type: functional, cell-based; conditions: U-251, light or radiation study; outline: as §2
T98G = experiment: Photocytotoxicity against human T98G cells assessed as cell survival preincubated for 24 hrs followed by irradiation at 16 J/cm2 measured at 24 hrs by WST-8 assay; assay type: functional, cell-based; conditions: light or radiation study; outline: as §2

SMILES | Activity [1] | Ratio [3] | Ratio [4] | Activity (HeLa [5]) | EC50 (HeLa [6]) | Drug uptake (HeLa [7]) | further results
O=S(=O)(O)c1ccc(-c2c3nc(c(-c4ccc(S(=O)(=O)O)cc4)c4ccc([nH]4)c(-c4ccc(S(=O)(=O)O)cc4)c4nc(c(-c5ccc(S(=O)(=O)O)cc5)c5ccc2[nH]5)C=C4)C=C3)cc1 | 0.72 | – | – | – | – | – | –
Oc1cccc(-c2c3nc(c(-c4cccc(O)c4)c4ccc([nH]4)c(-c4cccc(O)c4)c4nc(c(-c5cccc(O)c5)c5ccc2[nH]5)CC4)C=C3)c1 [TEMOPORFIN] | – | – | – | – | – | – | Ratio [2]: 3
CN1CC2C3=N/C(=C(/c4c(F)c(F)c(S[C@@H]5O[C@H](CO)[C@@H](O)[C@H](O)[C@H]5O)c(F)c4F)C4=N/C(=C(/c5c(F)c(F)c(S[C@@H]6O[C@H](CO)[C@@H](O)[C@H](O)[C@H]6O)c(F)c5F)c5ccc([nH]5)/C(c5c(F)c(F)c(S[C@@H]6O[C@H](CO)[C@@H](O)[C@H](O)[C@H]6O)c(F)c5F)=C5/C=CC(=N5)C3c3c(F)c(F)c(S[C@@H]5O[C@H](CO)[C@@H](O)[C@H](O)[C@H]5O)c(F)c3F)C=C4)C2C1 (stereo partly drawn) | 0.17 | 1.7 | 1.1 | Non-toxic | 50 nM | Active | –
CC1=C(CCC(=O)O)c2cc3[nH]c(cc4nc(cc5[nH]c(cc1n2)c(C)c5C(C)O)C(C)=C4C(C)O)c(C)c3CCC(=O)O (stereo not drawn) [HEMATOPORPHYRIN] | – | 1 | 1 | – | – | – | –
OC[C@H]1O[C@@H](Oc2ccc(/C3=C4\C=CC(=N4)C(c4ccc(O[C@@H]5O[C@H](CO)[C@@H](O)[C@H](O)[C@H]5O)cc4)C4=N/C(=C(/c5ccc(O[C@@H]6O[C@H](CO)[C@@H](O)[C@H](O)[C@H]6O)cc5)c5ccc([nH]5)/C(c5ccc(O[C@@H]6O[C@H](CO)[C@@H](O)[C@H](O)[C@H]6O)cc5)=C5/C=CC3=N5)C=C4)cc2)[C@H](O)[C@@H](O)[C@@H]1O (stereo partly drawn) | – | – | – | – | 5000 nM | – | –
OC[C@H]1O[C@@H](Sc2c(F)c(F)c(/C3=C4\C=CC(=N4)C(c4c(F)c(F)c(F)c(F)c4F)C4=N/C(=C(/c5c(F)c(F)c(S[C@@H]6O[C@H](CO)[C@@H](O)[C@H](O)[C@H]6O)c(F)c5F)c5ccc([nH]5)/C(c5c(F)c(F)c(F)c(F)c5F)=C5/C=CC3=N5)C=C4)c(F)c2F)[C@H](O)[C@@H](O)[C@@H]1O (stereo partly drawn) | 0.16 | 0.8 | 7.7 | Non-toxic | 10 nM | Active | EC50 [8]: 1 nM; EC50 (4T1): 10 nM; EC50 [9]: 10 nM; EC50 [10]: 10 nM; EC50 (U-251): 10 nM; EC50 (T98G): 10 nM
